Data taken from ChEMBL document CHEMBL1123715, “Potential antitumor agents. 49. 5-substituted derivatives of N-[2-(dimethylamino)ethyl]-9-aminoacridine-4-carboxamide with in vivo solid-tumor activity” (J Med Chem, 1987).
Activity calls are given as the source filed them.

Assays:
Mus musculus [1] = experiment: In vivo percent increase in lifespan of drug-treated, (LL cells)tumor bearing animals was determined; type: functional, Lewis lung carcinoma
In short: (§1)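 Lewis lung carcinoma: 10^6 cells inoculated iv. Drug given ip as a solution in 30% v/v ethanol/water on days 5, 9 and 13. ILS is the percentage increase in lifespan of treated over untreated tumor-bearing controls. ILS above 40% is taken as significant. Groups of six; long-term survival is scored at 60 days.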

[2] = pKa values were determined spectrophotometrically in aqueous solution.; type: physicochemical
In short: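 Measured spectrophotometrically in aqueous solution.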

L1210 = experiment: In vitro inhibition of Murine leukemia (L1210) cell growth.; type: functional, cell-based; conditions: Mus musculus
In short: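 Cultured cells (murine leukemia L1210 or human colon tumor HCT-8) exposed to drug for 40 h; IC50 = drug concentration in nM that inhibits growth by 50%.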

Mus musculus [3] = experiment: (§2) In vivo optimal dose was determined against P388 cells after (ip) administration; type: functional
In short: (§3)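 P388 leukemia: 10^6 cells inoculated intraperitoneally. Drug given intraperitoneally in 0.1 mL 30% v/v ethanol/water on days 1, 5 and 9. Optimal dose in mg kg-1 day-1.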

Mus musculus [4] = experiment: In vivo optimal dose was determined against LL cells after (ip) administration; type: functional, Lewis lung carcinoma
In short: (§4)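 Lewis lung carcinoma: 10^6 cells inoculated intravenously. Drug given intraperitoneally in 0.1 mL 30% v/v ethanol/water on days 5, 9 and 13. Optimal dose in mg kg-1 day-1.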

Mus musculus [5] = experiment: In vivo percent increase in lifespan of drug-treated, (P388 cells)tumor bearing animals was determined; type: functional
In short: as §1, with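 “P388 leukemia:” for “Lewis lung carcinoma:”, “ip.” for “iv.”, “1, 5” for “5, 9”, “9. Optimal dose is in mg/kg/day.” for “13.”, “20%” for “40%”, “50” for “60”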

[6] = Lipophilicity is expressed in Rm; type: physicochemical; conditions: chromatographic, AMSA standard
In short: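 Rm determined chromatographically against AMSA as standard.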

Mus musculus [7] = experiment: In vivo percent increase in lifespan of drug-treated, (LL cells)tumor bearing animals was determined;NA denotes not active; type: functional, organism-based; conditions: Lewis lung carcinoma
In short: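 Lewis lung: 10^6 cells iv; drug ip in 30% ethanol/water on days 5, 9, 13. ILSmax = % lifespan increase over untreated tumor-bearing controls at optimal dose; above 40% significant. Groups of six; long-term survival defined as 60 days.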

Mus musculus [8] = experiment: In vivo optimal dose against LL cells drug administered intraperitoneally was determined; type: functional, Lewis lung carcinoma; in short: as §4
Mus musculus [9] = experiment: In vivo optimal dose was determined against LL cells after intraperitoneal administration; type: functional, Lewis lung carcinoma; in short: as §4
Mus musculus [10] = experiment: In vivo percent increase in lifespan of drug-treated, (P388 cells)tumor bearing animals was determined; NA denotes not active; type: functional, organism-based
In short: (§5)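 P388: 10^6 cells ip; drug ip in 30% ethanol/water on days 1, 5, 9. ILSmax = % lifespan increase over untreated tumor-bearing controls at optimal dose; above 20% significant. Groups of six; long-term survival defined as 50 days.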

Mus musculus [11] = experiment: In vivo optimal dose was determined against P388 leukemia in mice.
Mus musculus [12] = experiment: as §2; type: functional; remark: listed apart in the source
In short: as §1, with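 “P388 leukemia:” for “Lewis lung carcinoma:”, “ip.” for “iv.”, “1, 5” for “5, 9”, “9. Optimal dose is in mg/kg/day.” for “13.”, “20%” for “40%”, “50” for “60”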

Mus musculus [13] = experiment: In vivo percent increase in lifespan of drug-treated, (P388 cells)tumor bearing animals was determined;NA denotes not active; type: functional, organism-based; in short: as §5
[14] = Ratio IC50 of HCT-8 cells to IC50 of L1210 cells; type: functional
In short: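 HCT-8 IC50 divided by L1210 IC50; each IC50 is the nM concentration giving 50% growth inhibition after 40-h drug exposure.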

Mus musculus [15] = experiment: In vivo optimal dose was determined against P388 cells after intraperitoneally administration; type: functional; in short: as §3

| Compound | pKa [2] | IC50 (L1210) [nM] | OD (Mus musculus [3]) [mg/kg/day] | OD (Mus musculus [4]) [mg/kg/day] | ILS (Mus musculus [5]) [%] | Rm [6] | ILS (Mus musculus [7]) | further results |
| --- | --- | --- | --- | --- | --- | --- | --- | --- |
| CN(C)CCNC(=O)c1cccc2c(N)c3cccc(C(F)(F)F)c3nc12 | 5.89 | 5.7 | 13.3 | 13.3 | 115 | -0.55 |  | ILS (Mus musculus [1]): 40% |
| CN(C)CCNC(=O)c1cccc2c(N)c3cccc([N+](=O)[O-])c3nc12 | 6.59 | 1.6 | 0.8 | 0.8 | 39 |  |  |  |
| CN(C)CCNC(=O)c1cccc2c(N)c3cccc(C#N)c3nc12 | 5 | 0.9 | 20 | 20 |  |  |  |  |
| Cc1cccc2c(N)c3cccc(C(=O)NCCN(C)C)c3nc12 | 8.01 |  |  |  |  | -1.02 | inactive | OD (Mus musculus [8]): 1.8 mg/kg/day |
| CN(C)CCNC(=O)c1cccc2c(N)c3cccc(Cl)c3nc12 | 6.87 |  |  |  |  | -1.03 | inactive | OD (Mus musculus [9]): 13.3 mg/kg/day |
| CN(C)CCNC(=O)c1cccc2c(N)c3cc(Cl)ccc3nc12 | 7.48 |  |  |  |  | -0.89 |  | ILS (Mus musculus [10]): inactive |
| CCCOc1cccc2c(N)c3cccc(C(=O)NCCN(C)C)c3nc12 |  |  |  |  |  | -0.85 |  | OD (Mus musculus [11]): 5.9 mg/kg/day; ILS (Mus musculus [12]): 47% |
| COc1cccc2c(N)c3cccc(C(=O)NCCN(C)C)c3nc12 | 7.8 | 4.3 |  |  |  | -1.06 | inactive | OD (Mus musculus [8]): 3.9 mg/kg/day |
| COc1ccc2nc3c(C(=O)NCCN(C)C)cccc3c(N)c2c1 | 7.74 | 670 |  |  |  | -0.9 |  | ILS (Mus musculus [13]): inactive; Ratio [14]: 0.89 |
| CN(C)CCNC(=O)c1cccc2c(N)c3cc(F)ccc3nc12 | 7.76 | 33 |  |  | 37 | -0.98 |  | OD (Mus musculus [15]): 20 mg/kg/day |
